Measurements published in ChEMBL document CHEMBL1127562, “N-substituted spirosuccinimide, spiropyridazine, spiroazetidine, and acetic acid aldose reductase inhibitors derived from isoquinoline-1,3-diones. 2” (J Med Chem, 1994).
Values belong to the compound of their own block, whether it stands above or below them. Active and inactive are the calls of the source. No cut-off for these calls is given here.

Tests used:
[1] = system: Rattus norvegicus; assay: Tested for in vivo inhibition of galactitol accumulation in the sciatic nerve of galactose-fed rats at the dose of 55 (mg/kg/day); NS=Not significant; format: functional, organism-based
In short: (§1)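 Rats fed a 20% galactose diet for 4 days, with test compound given in the diet at the stated daily dose (mg/kg/day). Read-out is inhibition of galactitol (polyol) accumulation in sciatic nerve. Values are % inhibition, mean ± SEM of six animals; p < 0.01 unless marked (some p < 0.05). NS = no significant inhibition of polyol accumulation. Tolrestat was the reference standard.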

[2] = system: Rattus norvegicus; assay: Tested for in vivo inhibition of galactitol accumulation in the lens of galactose-fed rats at the dose of 55 (mg/kg/day); NS=Not significant; format: functional, organism-based; details: Lens of camera-type eye
[3] = system: Rattus norvegicus; assay: Tested for in vivo inhibition of galactitol accumulation in the sciatic nerve of galactose-fed rats at the dose of 25 (mg/kg/day); NS=Not significant; format: functional, organism-based
In short: (§2)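 Rats were given a 20% galactose diet for 4 days, with the test compound administered in the diet. Sciatic nerve galactitol accumulation was measured, and activity is given as % inhibition at the stated daily dose (mg/kg/day). Values are mean ± SEM, n = 6 animals; p < 0.01 unless indicated. NS means no significant inhibition of polyol accumulation.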

[4] = biological target: Aldo-keto reductase family 1 member B1 (Bos taurus) (UniProt P16116); assay: Inhibition of aldose reductase activity in partially purified bovine lens preparation at 10e-5 M
In short: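 Partially purified bovine lens aldose reductase. Reduction of DL-glyceraldehyde substrate followed spectrophotometrically. Activity expressed as average inhibition at the tested concentrations, 1×10^-5, 1×10^-6, 1×10^-7 and 4×10^-6 M as printed; IC50 in M where given.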

[5] = system: Rattus norvegicus; assay: Tested for in vivo inhibition of galactitol accumulation in the lens of galactose-fed rats at the dose of 25 (mg/kg/day); NS=Not significant; format: functional, organism-based; details: Lens of camera-type eye
[6] = system: Rattus norvegicus; assay: Tested for in vivo inhibition of galactitol accumulation in the sciatic nerve of galactose-fed rats at the dose of 1.1 (mg/kg/day); format: functional; in short: as §2
[7] = system: Rattus norvegicus; assay: Tested for in vivo inhibition of galactitol accumulation in the lens of galactose-fed rats at the dose of 69.2 (mg/kg/day); NS=Not significant; format: functional, organism-based; details: Lens of camera-type eye
In short: (§3)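 Galactosemic rats were fed 20% galactose for 4 days, with the compound mixed into the diet. […] galactitol accumulation was measured, and activity is given as % inhibition at the stated daily dose (mg/kg/day). Values are mean ± SEM of six animals; p < 0.01 unless indicated. NS means no significant inhibition of polyol accumulation.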

[8] = system: Rattus norvegicus; assay: Tested for in vivo inhibition of galactitol accumulation in the sciatic nerve of galactose-fed rats at the dose of 69.2 (mg/kg/day); NS=Not significant; format: functional, organism-based; in short: as §1
[9] = system: Rattus norvegicus; assay: Tested for in vivo inhibition of galactitol accumulation in the lens of galactose-fed rats at the dose of 87.3 (mg/kg/day); NS=Not significant; format: functional, organism-based; details: Lens of camera-type eye; in short: as §3
[10] = system: Rattus norvegicus; assay: Tested for in vivo inhibition of galactitol accumulation in the sciatic nerve of galactose-fed rats at the dose of 87.3 (mg/kg/day); NS=Not significant; format: functional, organism-based; in short: as §1
[11] = biological target: Aldo-keto reductase family 1 member B1 (Bos taurus) (UniProt P16116); assay: Inhibition of aldose reductase activity in partially purified bovine lens preparation at 4*10 e-8 M
[12] = system: Rattus norvegicus; assay: Tested for in vivo inhibition of galactitol accumulation in the sciatic nerve of galactose-fed rats at the dose of 50 (mg/kg/day); format: functional; in short: as §1
[13] = system: Rattus norvegicus; assay: Tested for in vivo inhibition of galactitol accumulation in the lens of galactose-fed rats at the dose of 50 (mg/kg/day); format: functional, Lens of camera-type eye
[14] = system: Rattus norvegicus; assay: Tested for in vivo inhibition of galactitol accumulation in the sciatic nerve of galactose-fed rats at the dose of 25.1 (mg/kg/day); NS=Not significant; format: functional, organism-based; in short: as §2
[15] = system: Rattus norvegicus; assay: Tested for in vivo inhibition of galactitol accumulation in the sciatic nerve of galactose-fed rats at the dose of 24.9 (mg/kg/day); format: functional; in short: as §2
[16] = system: Rattus norvegicus; assay: Tested for in vivo inhibition of galactitol accumulation in the sciatic nerve of galactose-fed rats at the dose of 1.0 (mg/kg/day); NS=Not significant
[17] = system: Rattus norvegicus; assay: Tested for in vivo inhibition of galactitol accumulation in the lens of galactose-fed rats at the dose of 97.1 (mg/kg/day); NS=Not significant; format: functional, organism-based; details: Lens of camera-type eye; in short: as §3
[18] = system: Rattus norvegicus; assay: Tested for in vivo inhibition of galactitol accumulation in the sciatic nerve of galactose-fed rats at the dose of 97.1 (mg/kg/day); NS=Not significant; format: functional, organism-based; in short: as §1
[19] = system: Rattus norvegicus; assay: Tested for in vivo inhibition of galactitol accumulation in the sciatic nerve of galactose-fed rats at the dose of 47.2 (mg/kg/day); NS=Not significant; format: functional, organism-based; in short: as §2
[20] = system: Rattus norvegicus; assay: Tested for in vivo inhibition of galactitol accumulation in the lens of galactose-fed rats at the dose of 47.2 (mg/kg/day); NS=Not significant; format: functional, organism-based; details: Lens of camera-type eye

Structure (SMILES): O=C(O)CN1C(=O)c2ccccc2C(Cc2ccc(Br)cc2F)C1=O (configuration not stated)
inhibition [1]: inactive
inhibition [2]: inactive

Structure (SMILES): NC(=O)CC1C(=O)N(Cc2ccc(Br)cc2F)C(=O)c2ccc(F)cc21 (configuration not stated)
inhibition [3]: inactive
inhibition [4]: 88%
inhibition [5]: inactive

Structure (SMILES): CN1C(=O)CC2(C1=O)C(=O)N(Cc1ccc(Br)cc1F)C(=O)c1ccccc12 (configuration not stated)
inhibition [4]: inactive
Inhibition [6]: 76%

Structure (SMILES): CCN1C(=O)c2ccccc2C(CC(=O)NC(=O)OC)C1=O (configuration not stated)
inhibition [9]: inactive
inhibition [4]: inactive
inhibition [10]: inactive

Structure (SMILES): O=C(O)CC1C(=O)N(Cc2ccc(Br)cc2F)C(=O)c2cc(F)ccc21 (configuration not stated)
inhibition [11]: 42%

Structure (SMILES): CCN1C(=O)CC2(C1=O)C(=O)N(Cc1nc3cc(C(F)(F)F)ccc3s1)C(=O)c1ccc(F)cc12 (configuration not stated)
inhibition [4]: inactive

Structure (SMILES): CC1(CC(=O)O)C(=O)N(Cc2ccc(Cl)c(Cl)c2)C(=O)c2ccccc21 (configuration not stated)
inhibition [4]: 45%

Structure (SMILES): CC(C)=NN1C(=O)CC2(C(=O)N(Cc3nc4cc(C(F)(F)F)ccc4s3)C(=O)c3ccccc32)C1=O (configuration not stated)
inhibition [4]: inactive
Inhibition [12]: 95%
Inhibition [13]: 37%

Structure (SMILES): CNC(=O)CC1C(=O)N(Cc2ccc(Br)cc2F)C(=O)c2ccccc21 (configuration not stated)
inhibition [4]: 62%

Structure (SMILES): NN1C(=O)CC2(C1=O)C(=O)N(Cc1nc3cc(C(F)(F)F)ccc3s1)C(=O)c1ccccc12 (configuration not stated)
inhibition [4]: inactive
Inhibition [12]: 96%
Inhibition [13]: 61%

Structure (SMILES): COC(=O)NC(=O)CC1C(=O)N(C)C(=O)c2cc(Br)c(OC)cc21 (configuration not stated)
inhibition [4]: 29%

Structure (SMILES): CCN1C(=O)CC2(C1=O)C(=O)N(Cc1ccc(Br)cc1F)C(=O)c1ccc(F)cc12 (configuration not stated)
inhibition [4]: inactive

Structure (SMILES): COC(=O)NC(=O)CC1C(=O)N(C)C(=O)c2ccc(OC)cc21 (configuration not stated)
inhibition [4]: 53%
inhibition [19]: inactive
inhibition [20]: inactive

Now from value to compound, other results behind:

inhibition [4]: inactive
Structure (SMILES): CN1C(=O)c2ccccc2C(CC(N)=O)C1=O (configuration not stated)
inhibition [7]: inactive
inhibition [8]: inactive

inhibition [4]: inactive
Structure (SMILES): CN1NC(=O)C2(CC1=O)C(=O)N(Cc1ccc(Br)cc1F)C(=O)c1ccccc12 (configuration not stated)
inhibition [1]: inactive

inhibition [4]: inactive
Structure (SMILES): CC(=O)NN1C(=O)CC2(C(=O)N(Cc3nc4cc(C(F)(F)F)ccc4s3)C(=O)c3ccccc32)C1=O (configuration not stated)
Inhibition [12]: 94%
Inhibition [13]: 40%

inhibition [4]: inactive
Structure (SMILES): CN1C(=O)CC2(C1=O)C(=O)N(Cc1ccc(C(F)(F)F)cc1)C(=O)c1ccccc12 (configuration not stated)
inhibition [14]: inactive

inhibition [4]: inactive
Structure (SMILES): CN1C(=O)CC2(C1=O)C(=O)N(Cc1cccc(C(F)(F)F)c1)C(=O)c1ccccc12 (configuration not stated)
Inhibition [15]: 28%

inhibition [4]: inactive
Structure (SMILES): CCCN1C(=O)CC2(C1=O)C(=O)N(Cc1ccc(Br)cc1F)C(=O)c1ccc(F)cc12 (configuration not stated)
inhibition [16]: inactive

inhibition [4]: inactive
Structure (SMILES): CCCCN1C(=O)c2ccccc2C(CC(=O)NC(=O)OC)C1=O (configuration not stated)
inhibition [17]: inactive
inhibition [18]: inactive
